Legend:
Mus musculus [1] = assay: Anticonvulsant activity was measured by maximal electroshock seizure test in mice by ip administration; assay type: functional
In short: (§1)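 Male albino CF No. 1 mice (18–25 g) were dosed ip and tested by maximal electroshock at the previously determined time of peak effect. Groups of at least eight mice received various doses until at least two points fell between 0% and 100% protection. ED50 and its 95% confidence interval were calculated. Single-dose entries give protection percentage at the indicated dose.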

Rattus norvegicus [2] = assay: Minimal motor impairment activity by Rotarod test in rat following p.o. administration.; assay type: functional; conditions: po
In short: (§2)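 Minimal motor impairment in male Sprague–Dawley rats (100 g) after oral dosing was judged at the time of peak effect. The criterion was overt ataxia, abnormal gait and stance, and/or loss of placing response and muscle tone. Groups had at least eight rats across various doses, and the median impairing dose with its 95% confidence interval was calculated.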

Rattus norvegicus [3] = assay: Anticonvulsant activity was measured by maximal electroshock seizure test in rat by po administration; assay type: functional
In short: (§3)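 Maximal electroshock test in male albino Sprague–Dawley rats (100 g) after oral dosing, run at the previously determined time of peak effect. At least eight rats per group received various doses until at least two points lay between 0% and 100% protection. ED50 with 95% confidence interval was calculated. Single-dose entries report percent protection at that dose.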

[4] = Partition coefficient (logP); assay type: physicochemical; conditions: octanol/water
Mus musculus [5] = assay: Minimal motor impairment activity by Rotarod test in mice following i.p. administration.; assay type: functional; conditions: ip
In short: (§4)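 Rotorod neurotoxicity test in male albino CF No. 1 mice dosed ip, run at the time of peak effect. Impairment was defined as failure to keep equilibrium for 60 s in each of three trials on the rotating rod. With groups of at least eight mice across various doses, the median motor-impairing dose and its 95% confidence interval were calculated.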

Mus musculus [6] = assay: Anticonvulsant activity was measured by maximal electroshock seizure test in mice by ip administration at 100 mg/kg; assay type: functional; conditions: route intraperitoneal; in short: as §1
Rattus norvegicus [7] = assay: Anticonvulsant activity was measured by maximal electroshock seizure test in rat by po administration at 50 mg/kg; assay type: functional; in short: as §3
Mus musculus [8] = assay: Minimal motor impairment activity was measured by Rotarod test in mice by ip administration; assay type: functional; in short: as §4
Rattus norvegicus [9] = assay: Minimal motor impairment activity was measured by Rotarod test in rat by po administration; assay type: functional; in short: as §2
Rattus norvegicus [10] = assay: Anticonvulsant activity in corneal kindled rats was determined when 40 mg/kg was administered orally; assay type: functional; conditions: route oral
In short: (§5)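 Male Sprague–Dawley rats were kindled by daily corneal stimulation (8 mA, 60 Hz, 4 s) until they reached 10 consecutive stage 5 seizures (rearing and falling with clonus). The drug was then given orally, and seizure score was recorded as mean ± variation. Abolition of the generalized stage 4–5 seizure served as the endpoint.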

Rattus norvegicus [11] = assay: Anticonvulsant activity in corneal kindled rats was determined when 80 mg/kg was administered orally; assay type: functional; conditions: route oral; in short: as §5
Rattus norvegicus [12] = assay: Anticonvulsant activity in corneal kindled rats was determined when 10 mg/kg was administered orally; assay type: functional; conditions: route oral; in short: as §5
Rattus norvegicus [13] = assay: Anticonvulsant activity in corneal kindled rats was determined when 20 mg/kg was administered orally; assay type: functional; conditions: route oral; in short: as §5
Rattus norvegicus [14] = assay: Anticonvulsant activity was measured by maximal electroshock seizure test in rat by po administration at 25 mg/kg; assay type: functional; in short: as §3
Mus musculus [15] = assay: Anticonvulsant activity was measured by maximal electroshock seizure test in mice by ip administration at 100 mg/kg dose; assay type: functional; conditions: route intraperitoneal; in short: as §1
Rattus norvegicus [16] = assay: Anticonvulsant activity was measured by maximal electroshock seizure test in rat by po administration at 50 mg/kg dose; assay type: functional; in short: as §3
Mus musculus [17] = assay: Anticonvulsant activity was measured by maximal electroshock seizure test in mice by ip administration at 30 mg/kg; assay type: functional; conditions: route intraperitoneal; in short: as §1
Mus musculus [18] = assay: Minimal motor impairment activity of the compound was measured by Rotarod test in mice by ip administration; No effective response; assay type: functional, organism-based; in short: as §4
Rattus norvegicus [19] = assay: Minimal motor impairment activity of the compound was measured by […] in rat by po administration; No effective response; assay type: functional, organism-based; in short: as §2
Rattus norvegicus [20] = assay: Anticonvulsant activity was measured by maximal electroshock seizure test in rat by po administration; No effective response; assay type: functional, organism-based; in short: as §3
Mus musculus [21] = assay: Anticonvulsant activity was measured by maximal electroshock seizure test in mice by ip administration; No effective response; assay type: functional, organism-based; in short: as §1
Mus musculus [22] = assay: Anticonvulsant activity (ED50) was measured by maximal electroshock seizure test in mice by ip administration; No effective response; assay type: functional, organism-based; in short: as §1
Rattus norvegicus [23] = assay: Anticonvulsant activity in corneal kindled rats was determined when 25 mg/kg was administered orally; assay type: functional; conditions: route oral
In short: (§6)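 Corneally kindled male Sprague–Dawley rats (100 g), stimulated daily via corneal electrodes (8 mA, 60 Hz, 4 s) until 10 consecutive stage 5 seizures. Drug was dosed orally at 0.04 mL/10 g body weight. Seizure severity was scored after dosing, with abolition of the generalized stage 4/5 seizure (clonus, rearing and falling) as the endpoint.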

Rattus norvegicus [24] = assay: Anticonvulsant activity in corneal kindled rats was determined when 50 mg/kg was administered orally; assay type: functional; conditions: route oral; in short: as §6
Rattus norvegicus [25] = assay: Anticonvulsant activity in corneal kindled rats was determined when 75 mg/kg was administered orally; assay type: functional; conditions: route oral; in short: as §6
Rattus norvegicus [26] = assay: Anticonvulsant activity in corneal kindled rats was determined when 100 mg/kg was administered orally; assay type: functional; conditions: route oral; in short: as §6
Rattus norvegicus [27] = assay: Anticonvulsant activity (ED50) was measured by maximal electroshock seizure test in rat by po administration; No effective response; assay type: functional, organism-based; in short: as §3
Rattus norvegicus [28] = assay: Anticonvulsant activity was measured by maximal electroshock seizure test in rat by po administration at 30 mg/kg; assay type: functional; in short: as §3

Row | Structure (SMILES) | ED50 (Mus musculus [1]) | ED50 (Rattus norvegicus [2]) | logP [4] | ED50 (Mus musculus [5]) | also measured
1 | COC(=O)c1c(N2CCOCC2)c(-c2ccc(Cl)cc2)cn1C(C)=O | 33.1 mg/kg | > 250 mg/kg | 3.5 | 35.4 mg/kg | ED50 (Rattus norvegicus [3]): 13.6 mg/kg
2 | COC(=O)c1c(N2CCOCC2)c(-c2ccc(Cl)cc2)cn1C(=O)c1ccccc1 | 43.7 mg/kg | > 500 mg/kg | 5.5 | 175 mg/kg | ED50 (Rattus norvegicus [3]): 14 mg/kg
3 | COC(=O)c1[nH]cc(-c2ccc(Cl)cc2)c1N1CCN(c2ccccc2)CC1 | 175 mg/kg | > 500 mg/kg | 4.4 | > 500 mg/kg | ED50 (Rattus norvegicus [3]): 12.5 mg/kg
4 | COC(=O)c1[nH]cc(-c2ccccc2C)c1N1CCOCC1 |  | > 50 mg/kg | 2.8 | > 100 mg/kg | Protection (Mus musculus [6]): 60%; Protection (Rattus norvegicus [7]): 50%
5 | COC(=O)c1[nH]cc(-c2cccc(Br)c2)c1N1CCOCC1 |  |  |  |  | ED50 (Mus musculus [8]): > 300 mg/kg; Protection (Mus musculus [6]): 100%; ED50 (Rattus norvegicus [9]): > 50 mg/kg; Protection (Rattus norvegicus [7]): 75%
6 | NC(=O)N1c2ccccc2C=Cc2ccccc21 [CARBAMAZEPINE] | 9.9 mg/kg | 361 mg/kg |  | 47.8 mg/kg | ED50 (Rattus norvegicus [3]): 11.9 mg/kg; Seizure score (Rattus norvegicus [10]): 3.8; Seizure score (Rattus norvegicus [11]): 2; Seizure score (Rattus norvegicus [12]): 4.8; Seizure score (Rattus norvegicus [13]): 4.5
7 | NC(=O)c1[nH]cc(-c2ccc(Cl)cc2)c1N1CCOCC1 | 65 mg/kg | > 50 mg/kg | 2.4 | > 500 mg/kg | 
8 | CCOC(=O)c1[nH]cc(-c2ccc(Cl)cc2)c1N1CCOCC1 | 49.9 mg/kg | > 500 mg/kg | 3.9 | 158 mg/kg | ED50 (Rattus norvegicus [3]): 7.9 mg/kg
9 | O=C(O)c1[nH]cc(-c2ccc(Cl)cc2)c1N1CCOCC1 |  | > 25 mg/kg | 1.8 | > 300 mg/kg | Protection (Rattus norvegicus [14]): 75%
10 | N#Cc1[nH]cc(-c2ccc(Cl)cc2)c1N1CCOCC1 |  | > 50 mg/kg | 3.5 | > 300 mg/kg | Protection (Mus musculus [15]): 30%; Protection (Rattus norvegicus [16]): 100%
11 | O=C(c1[nH]cc(-c2ccc(Cl)cc2)c1N1CCOCC1)N1CCOCC1 |  |  | 3.1 |  | 
12 | COC(=O)c1[nH]cc(-c2ccc(Cl)cc2)c1N1CCOCC1 | 58.1 mg/kg | > 500 mg/kg | 3.5 | 56.4 mg/kg | ED50 (Rattus norvegicus [3]): 11.4 mg/kg
13 | Clc1ccc(-c2c[nH]cc2N2CCOCC2)cc1 | 62.1 mg/kg | > 200 mg/kg | 3.2 | 115 mg/kg | ED50 (Rattus norvegicus [3]): 17.7 mg/kg
14 | C=CCNC(=O)c1[nH]cc(-c2ccc(Cl)cc2)c1N1CCOCC1 |  |  | 3.7 |  | 
15 | Cn1cc(-c2ccc(Cl)cc2)c(N2CCOCC2)c1C(=O)O |  |  | 2.3 |  | 
16 | CN(C)C(=O)c1[nH]cc(-c2ccc(Cl)cc2)c1N1CCOCC1 |  |  | 3.1 |  | 

Row | Structure (SMILES) | ED50 (Mus musculus [1]) | ED50 (Rattus norvegicus [2]) | logP [4] | ED50 (Mus musculus [5]) | also measured
17 | COC(=O)c1[nH]cc(-c2ccc(Cl)cc2)c1N(C)CCN(C)C |  | > 50 mg/kg | 3.3 | < 30 mg/kg | Protection (Mus musculus [17]): 100%; Protection (Rattus norvegicus [7]): 100%
18 | COC(=O)CCc1c(N2CCOCC2)c(-c2ccc(Cl)cc2)cn1C |  |  |  |  | ED50 (Mus musculus [18]): No effective response; ED50 (Rattus norvegicus [19]): No effective response; ED50 (Rattus norvegicus [20]): No effective response; ED50 (Mus musculus [21]): No effective response
19 | CC(=O)c1[nH]cc(-c2ccc(Cl)cc2)c1N1CCOCC1 | 72.6 mg/kg | > 100 mg/kg |  | 335 mg/kg | ED50 (Rattus norvegicus [3]): 10.6 mg/kg
20 | Clc1ccc(-c2c[nH]nc2N2CCOCC2)cc1 | 47 mg/kg | > 50 mg/kg |  | 300 mg/kg | Protection (Rattus norvegicus [7]): 100%
21 | CCCNC(=O)c1[nH]cc(-c2ccc(Cl)cc2)c1N1CCOCC1 |  |  | 4.2 |  | 
22 | CN1CCN(C(=O)c2[nH]cc(-c3ccc(Cl)cc3)c2N2CCOCC2)CC1 |  | > 50 mg/kg | 3.3 | > 300 mg/kg | ED50 (Mus musculus [22]): No effective response; Protection (Rattus norvegicus [7]): 50%
23 | COC(=O)c1[nH]cc(-c2ccc(Br)cc2)c1N1CCOCC1 | 27.8 mg/kg | > 500 mg/kg | 3.8 | 166 mg/kg | ED50 (Rattus norvegicus [3]): 2.5 mg/kg; Seizure score (Rattus norvegicus [23]): 4.3; Seizure score (Rattus norvegicus [24]): 3.7; Seizure score (Rattus norvegicus [25]): 1.7; Seizure score (Rattus norvegicus [26]): 1.9
24 | Cn1cc(-c2ccc(Cl)cc2)c(N2CCOCC2)c1 |  |  | 4.2 |  | 
25 | CCS(=O)(=O)n1cc(-c2ccc(Cl)cc2)c(N2CCOCC2)c1C(=O)OC |  |  | 4.2 |  | ED50 (Mus musculus [18]): No effective response; ED50 (Mus musculus [22]): No effective response; ED50 (Rattus norvegicus [19]): No effective response; ED50 (Rattus norvegicus [27]): No effective response
26 | CCOC(=O)c1[nH]cc(-c2ccc(Cl)cc2)c1N1CCN(C)CC1 |  | < 25 mg/kg |  | < 25 mg/kg | Protection (Mus musculus [17]): 100%; Protection (Rattus norvegicus [28]): 100%
27 | Clc1ccc(-c2cnoc2N2CCOCC2)cc1 |  |  |  |  | ED50 (Mus musculus [18]): No effective response; ED50 (Rattus norvegicus [19]): No effective response; ED50 (Rattus norvegicus [20]): No effective response; ED50 (Mus musculus [21]): No effective response
28 | CC(C)COC(=O)c1[nH]cc(-c2ccc(Cl)cc2)c1N1CCOCC1 |  |  |  |  | ED50 (Mus musculus [18]): No effective response; ED50 (Rattus norvegicus [19]): No effective response; ED50 (Rattus norvegicus [20]): No effective response; ED50 (Mus musculus [21]): No effective response
29 | COC(=O)c1c(N2CCOCC2)c(-c2ccc(Cl)cc2)cn1C(=O)N1CCOCC1 |  |  | 3.1 |  | 
30 | COCCNC(=O)c1[nH]cc(-c2ccc(Cl)cc2)c1N1CCOCC1 |  |  | 3.3 |  | 
31 | CCN1C(=O)c2c(N3CCOCC3)c(-c3ccc(Cl)cc3)cn2C1=O |  |  |  |  | ED50 (Mus musculus [18]): No effective response; ED50 (Rattus norvegicus [19]): No effective response; ED50 (Rattus norvegicus [20]): No effective response; ED50 (Mus musculus [21]): No effective response

Source: ChEMBL document CHEMBL1131206, “Synthesis, anticonvulsant activity, and structure-activity relationships of sodium channel blocking 3-aminopyrroles” (J Med Chem, 1998)
